Measured values: ChEMBL document CHEMBL1765087, “Synthesis and evaluation of cardiac glycoside mimics as potential anticancer drugs” (Bioorg Med Chem, 2011)
pIC50: −log10 of the molar value.

Assays:
[1] = tested on: MCF7; assay: Antiproliferative activity against human MCF7 cells assessed as cell viability treated for 48 hrs followed by compound washout measured after 72 hrs by fluorometric CellTiter-Blue reagent assay; type: functional, cell-based
In short: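 MCF-7 cells grown in DMEM Glutamax with 10% fetal calf serum, penicillin and streptomycin, 37 °C, 5% CO₂. Seeded 3000 cells/well in triplicate, cultured overnight, then given a dilution series of compound; equivalent DMSO dilution series used for normalization. 48 h exposure, then 72 h in fresh compound-free medium before viability read-out.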

[2] = species: Sus scrofa; assay: Binding affinity to pig kidney Na+/K+-ATPase assessed as inorganic phosphate release after 2 hrs
In short: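 Purified pig kidney Na⁺,K⁺-ATPase (specific activity 25–30 U/mg protein) preincubated 2 h with a range of inhibitor concentrations in 130 mM NaCl, 20 mM KCl, 4 mM MgCl₂, 30 mM histidine pH 7.4, 20 °C. 3 mM ATP added, 5 min reaction, released inorganic phosphate measured. Ouabain-insensitive activity (1 mM ouabain) subtracted. K_app from hyperbolic fit.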

Structure (SMILES) | pIC50 [1] | Kapp [2] [µM]
C[C@]12CC[C@H](O)C[C@H]1CC[C@@H]1[C@@H]2CC[C@]2(C)[C@@H](C3=CC(=O)OC3)CC[C@]12O [DIGITOXIGENIN] | 6.22 | 0.52
C[C@]12CC[C@H](SCCOCCOCCO)C[C@H]1CC[C@@H]1[C@@H]2CC[C@]2(C)[C@@H](C3=CC(=O)OC3)CC[C@]12O | 6.10 | 1.27
C[C@]12CC[C@H](SCCOCCO)C[C@H]1CC[C@@H]1[C@@H]2CC[C@]2(C)[C@@H](C3=CC(=O)OC3)CC[C@]12O | 6.40 | 0.73
C[C@]12CC[C@H](SCCS[C@H]3CC[C@@]4(C)[C@H](CC[C@@H]5[C@@H]4CC[C@]4(C)[C@@H](C6=CC(=O)OC6)CC[C@]54O)C3)C[C@H]1CC[C@@H]1[C@@H]2CC[C@]2(C)[C@@H](C3=CC(=O)OC3)CC[C@]12O | 5.15 | 9.9
C[C@]12CC[C@H](SCCOCCOCCOCCS[C@H]3CC[C@@]4(C)[C@H](CC[C@@H]5[C@@H]4CC[C@]4(C)[C@@H](C6=CC(=O)OC6)CC[C@]54O)C3)C[C@H]1CC[C@@H]1[C@@H]2CC[C@]2(C)[C@@H](C3=CC(=O)OC3)CC[C@]12O | 4.89 | > 53
C[C@]12CC[C@H](SCCOCCOCCS[C@H]3CC[C@@]4(C)[C@H](CC[C@@H]5[C@@H]4CC[C@]4(C)[C@@H](C6=CC(=O)OC6)CC[C@]54O)C3)C[C@H]1CC[C@@H]1[C@@H]2CC[C@]2(C)[C@@H](C3=CC(=O)OC3)CC[C@]12O | 5.18 | 20.5
C[C@]12CC[C@H](SCCOCCS[C@H]3CC[C@@]4(C)[C@H](CC[C@@H]5[C@@H]4CC[C@]4(C)[C@@H](C6=CC(=O)OC6)CC[C@]54O)C3)C[C@H]1CC[C@@H]1[C@@H]2CC[C@]2(C)[C@@H](C3=CC(=O)OC3)CC[C@]12O | 5.07 | 17.2
C[C@]12CC[C@H](SCCO)C[C@H]1CC[C@@H]1[C@@H]2CC[C@]2(C)[C@@H](C3=CC(=O)OC3)CC[C@]12O | 6.70 | 0.48
C[C@H]1O[C@@H](O[C@H]2[C@@H](O)C[C@H](O[C@H]3[C@@H](O)C[C@H](O[C@H]4CC[C@@]5(C)[C@H](CC[C@@H]6[C@@H]5CC[C@]5(C)[C@@H](C7=CC(=O)OC7)CC[C@]65O)C4)O[C@@H]3C)O[C@@H]2C)C[C@H](O)[C@@H]1O [DIGITOXIN] | 7.70 | 0.99
C[C@]12CC[C@H](SCCOCCOCCOCCO)C[C@H]1CC[C@@H]1[C@@H]2CC[C@]2(C)[C@@H](C3=CC(=O)OC3)CC[C@]12O | 5.85 | 2.1
C[C@]12CC[C@H](S)C[C@H]1CC[C@@H]1[C@@H]2CC[C@]2(C)[C@@H](C3=CC(=O)OC3)CC[C@]12O | 6.30 | 0.42
